Experimental data: ChEMBL document CHEMBL5705905, “Pharmacological targeting of kinases MST1 and MST2 augments tissue repair and regeneration” (Sci Transl Med, 2016)
pIC50, pKd: −log10 of the molar value.

How the values were obtained:
[1] = target: T1, Serine/threonine-protein kinase 3 (Homo sapiens, UniProt Q13188); assay: Inhibition of recombinant His-tagged full-length MST2 (unknown origin) expressing in Escherichia coli assessed as MOB1a phosphorylation level incubated for 30 min in the presence of 300 uM ATP by immunoblot analysis
T1 sequence (Q13188 whole entry): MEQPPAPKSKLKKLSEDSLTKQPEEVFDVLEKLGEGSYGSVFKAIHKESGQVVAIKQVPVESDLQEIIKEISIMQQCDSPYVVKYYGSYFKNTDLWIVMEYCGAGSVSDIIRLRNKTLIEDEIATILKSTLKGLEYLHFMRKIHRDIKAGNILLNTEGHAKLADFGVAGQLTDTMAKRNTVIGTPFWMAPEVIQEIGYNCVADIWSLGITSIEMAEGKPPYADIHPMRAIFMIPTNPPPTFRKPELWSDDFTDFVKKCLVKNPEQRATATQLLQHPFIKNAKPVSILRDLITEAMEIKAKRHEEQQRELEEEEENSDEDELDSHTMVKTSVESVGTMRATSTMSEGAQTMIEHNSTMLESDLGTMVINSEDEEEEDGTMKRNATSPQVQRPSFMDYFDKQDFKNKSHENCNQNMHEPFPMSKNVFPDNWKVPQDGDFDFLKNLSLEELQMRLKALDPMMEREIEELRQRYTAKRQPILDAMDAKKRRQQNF

[2] = system: Epidermal growth factor receptor (Homo sapiens), P00533 [L858R,T790M]; assay: Inhibition of EGFR L858R/T790M mutant (unknown origin) assessed as remaining activity at 1 uM by Kinome scan method relative to control
[3] = target: Receptor tyrosine-protein kinase erbB-3 (Homo sapiens) (UniProt P21860); assay: Inhibition of ERBB3 (unknown origin) assessed as remaining activity at 1 uM by Kinome scan method relative to control
[4] = target: Mitogen-activated protein kinase 7 (Homo sapiens) (UniProt Q13164); assay: Inhibition of ERK5 (unknown origin) assessed as remaining activity at 1 uM by Kinome scan method relative to control
[5] = target: Fibroblast growth factor receptor 3 (Homo sapiens) (UniProt P22607); assay: Inhibition of FGFR3 (unknown origin) assessed as remaining activity at 1 uM by Kinome scan method relative to control
[6] = system: Receptor-type tyrosine-protein kinase FLT3 (Homo sapiens), P36888 [UNDEFINED MUTATION]; assay: Inhibition of FLT3 […]/F691L mutant (unknown origin) assessed as remaining activity at 1 uM by Kinome scan method relative to control
[7] = target: T2, Tyrosine-protein kinase JAK1 (Homo sapiens, UniProt P23458); assay: Inhibition of JAK1 JH2 domain (unknown origin) assessed as remaining activity at 1 uM by Kinome scan method relative to control
[8] = target: Cyclin-dependent kinase 15 (Homo sapiens) (UniProt Q96Q40); assay: Inhibition of PFTAIRE2 (unknown origin) assessed as remaining activity at 1 uM by Kinome scan method relative to control
[9] = target: Rho-associated protein kinase 1 (Homo sapiens) (UniProt Q13464); assay: Inhibition of ROCK1 (unknown origin) assessed as remaining activity at 1 uM by Kinome scan method relative to control
Outline: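 KINOMEscan active-site competition binding assay at 1 μM against 468 kinases. Ctrl% = (test − positive control)/(negative control DMSO − positive control) × 100; lower values mean tighter binding.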

[10] = target: Serine/threonine-protein kinase 35 (Homo sapiens) (UniProt Q8TDR2); assay: Inhibition of STK35 (unknown origin) assessed as remaining activity at 1 uM by Kinome scan method relative to control
[11] = target: Serine/threonine-protein kinase 36 (Homo sapiens) (UniProt Q9NRP7); assay: Inhibition of STK36 (unknown origin) assessed as remaining activity at 1 uM by Kinome scan method relative to control
[12] = target: Serine/threonine-protein kinase tousled-like 2 (Homo sapiens) (UniProt Q86UE8); assay: Inhibition of TLK2 (unknown origin) assessed as remaining activity at 1 uM by Kinome scan method relative to control
[13] = target: Testis-specific serine/threonine-protein kinase 1 (Homo sapiens) (UniProt Q9BXA7); assay: Inhibition of TSSK1B (unknown origin) assessed as remaining activity at 1 uM by Kinome scan method relative to control
[14] = target: Aurora kinase A (Homo sapiens, UniProt O14965); assay: Binding affinity to AURKA (unknown origin) assessed as dissociation constant
[15] = target: T2, Tyrosine-protein kinase JAK1; assay: Binding affinity to JAK1 JH2domain-pseudokinase (unknown origin) assessed as dissociation constant
[16] = target: T3, Serine/threonine-protein kinase 4 (Homo sapiens, UniProt Q13043); assay: Inhibition of MST1 (unknown origin) in presence of ATP by enzymatic assay
T3 sequence (Q13043 whole entry): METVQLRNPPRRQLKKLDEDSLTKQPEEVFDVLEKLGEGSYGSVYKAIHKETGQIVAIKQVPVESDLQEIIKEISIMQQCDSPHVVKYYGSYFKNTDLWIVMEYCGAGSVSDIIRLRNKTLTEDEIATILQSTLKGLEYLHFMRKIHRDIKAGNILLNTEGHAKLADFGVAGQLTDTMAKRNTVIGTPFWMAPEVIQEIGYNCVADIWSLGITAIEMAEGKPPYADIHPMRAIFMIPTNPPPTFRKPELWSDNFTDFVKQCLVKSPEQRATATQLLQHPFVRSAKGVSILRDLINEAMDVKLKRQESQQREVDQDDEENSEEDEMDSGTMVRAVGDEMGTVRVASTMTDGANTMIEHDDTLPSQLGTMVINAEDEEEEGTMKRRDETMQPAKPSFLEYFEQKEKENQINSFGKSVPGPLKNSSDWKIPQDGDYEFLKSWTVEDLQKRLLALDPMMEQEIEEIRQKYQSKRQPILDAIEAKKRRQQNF

[17] = target: T1, Serine/threonine-protein kinase 3; assay: Inhibition of MST2 (unknown origin) in presence of ATP by enzymatic assay
[18] = target: Tyrosine-protein kinase ABL1 (Homo sapiens, UniProt P00519, M351T); assay: Inhibition of phosphorylated ABL1 M351T mutant (unknown origin) in presence of ATP by enzymatic assay
[19] = Inhibition of recombinant His-tagged full-length MST1 Y101F/D109A mutant (unknown origin) expressing in Escherichia coli assessed as MOB1 phosphorylation level incubated for 15 min by immunoblot analysis; set-up: species or system Homo sapiens
[20] = Acute toxicity in wild-type mouse assessed as cell proliferation in kidney at 3 mg/kg,ip administrated daily for 7 days by Ki67 staining; assay type: organism-based; details: in vivo, 168 h, time 7 day
Outline: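 Wild-type mice received vehicle or 3 mg/kg i.p. daily for 7 days. Ki67 staining of sections from various tissues with quantification of positive cells, n = 6; means ± SD, Student's t test. Daily weights, physical activity and serum chemistry were also monitored.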

[21] = Acute toxicity in wild-type mouse assessed as ratio of liver weight to body weight at 1 mg/kg,ip administrated twice daily for 7 days; assay type: organism-based; details: in vivo, 168 h, time 7 day
Outline: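 Wild-type mice underwent two-thirds partial hepatectomy with vehicle or 1 mg/kg i.p. twice per day, starting with a dose before surgery. Liver/body weight ratio was followed over postoperative days, n = 5; means ± SD.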

T2 sequence (P23458 whole entry, the tested form may be a part): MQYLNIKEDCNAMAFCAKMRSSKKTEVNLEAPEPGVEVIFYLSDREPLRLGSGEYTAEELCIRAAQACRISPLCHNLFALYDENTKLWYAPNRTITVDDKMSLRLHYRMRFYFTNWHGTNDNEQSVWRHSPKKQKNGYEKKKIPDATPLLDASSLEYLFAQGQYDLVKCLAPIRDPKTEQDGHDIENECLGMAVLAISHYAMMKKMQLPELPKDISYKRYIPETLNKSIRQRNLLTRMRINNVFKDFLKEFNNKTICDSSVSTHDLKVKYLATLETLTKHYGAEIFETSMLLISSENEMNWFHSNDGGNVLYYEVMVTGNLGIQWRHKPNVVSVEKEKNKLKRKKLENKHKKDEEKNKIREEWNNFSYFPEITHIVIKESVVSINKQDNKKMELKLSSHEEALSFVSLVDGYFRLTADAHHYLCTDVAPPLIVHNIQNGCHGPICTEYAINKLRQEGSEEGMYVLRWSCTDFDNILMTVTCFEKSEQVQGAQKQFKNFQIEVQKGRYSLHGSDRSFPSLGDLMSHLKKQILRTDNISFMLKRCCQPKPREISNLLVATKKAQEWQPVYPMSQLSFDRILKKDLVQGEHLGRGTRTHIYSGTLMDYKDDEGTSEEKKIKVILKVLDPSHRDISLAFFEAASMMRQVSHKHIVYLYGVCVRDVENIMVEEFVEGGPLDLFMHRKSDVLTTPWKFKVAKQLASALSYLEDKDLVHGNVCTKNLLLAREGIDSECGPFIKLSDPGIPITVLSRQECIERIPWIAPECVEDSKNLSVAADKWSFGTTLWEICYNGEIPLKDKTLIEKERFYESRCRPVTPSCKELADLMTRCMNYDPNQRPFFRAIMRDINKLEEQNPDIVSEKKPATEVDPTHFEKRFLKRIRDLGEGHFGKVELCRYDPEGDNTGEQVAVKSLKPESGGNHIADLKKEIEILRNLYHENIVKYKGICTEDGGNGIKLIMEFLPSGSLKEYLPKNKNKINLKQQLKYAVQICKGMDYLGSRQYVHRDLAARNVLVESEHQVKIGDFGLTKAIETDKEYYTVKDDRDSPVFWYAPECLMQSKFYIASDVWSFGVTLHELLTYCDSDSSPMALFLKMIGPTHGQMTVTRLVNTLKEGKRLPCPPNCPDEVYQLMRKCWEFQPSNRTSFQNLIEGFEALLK
Chain of Testis-specific serine/threonine-protein kinase 1 (Homo sapiens) (Q9BXA7 whole entry): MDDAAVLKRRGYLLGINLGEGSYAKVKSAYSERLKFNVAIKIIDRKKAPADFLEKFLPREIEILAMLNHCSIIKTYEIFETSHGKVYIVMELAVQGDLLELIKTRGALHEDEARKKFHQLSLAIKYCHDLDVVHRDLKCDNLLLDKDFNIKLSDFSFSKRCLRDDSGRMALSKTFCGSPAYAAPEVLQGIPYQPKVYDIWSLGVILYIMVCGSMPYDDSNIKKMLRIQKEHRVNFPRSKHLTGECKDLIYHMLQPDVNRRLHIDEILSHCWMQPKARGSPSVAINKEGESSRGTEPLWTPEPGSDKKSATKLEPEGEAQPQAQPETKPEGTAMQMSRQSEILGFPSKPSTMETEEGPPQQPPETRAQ
Chain of Serine/threonine-protein kinase tousled-like 2 (Homo sapiens) (Q86UE8 whole entry, looked up): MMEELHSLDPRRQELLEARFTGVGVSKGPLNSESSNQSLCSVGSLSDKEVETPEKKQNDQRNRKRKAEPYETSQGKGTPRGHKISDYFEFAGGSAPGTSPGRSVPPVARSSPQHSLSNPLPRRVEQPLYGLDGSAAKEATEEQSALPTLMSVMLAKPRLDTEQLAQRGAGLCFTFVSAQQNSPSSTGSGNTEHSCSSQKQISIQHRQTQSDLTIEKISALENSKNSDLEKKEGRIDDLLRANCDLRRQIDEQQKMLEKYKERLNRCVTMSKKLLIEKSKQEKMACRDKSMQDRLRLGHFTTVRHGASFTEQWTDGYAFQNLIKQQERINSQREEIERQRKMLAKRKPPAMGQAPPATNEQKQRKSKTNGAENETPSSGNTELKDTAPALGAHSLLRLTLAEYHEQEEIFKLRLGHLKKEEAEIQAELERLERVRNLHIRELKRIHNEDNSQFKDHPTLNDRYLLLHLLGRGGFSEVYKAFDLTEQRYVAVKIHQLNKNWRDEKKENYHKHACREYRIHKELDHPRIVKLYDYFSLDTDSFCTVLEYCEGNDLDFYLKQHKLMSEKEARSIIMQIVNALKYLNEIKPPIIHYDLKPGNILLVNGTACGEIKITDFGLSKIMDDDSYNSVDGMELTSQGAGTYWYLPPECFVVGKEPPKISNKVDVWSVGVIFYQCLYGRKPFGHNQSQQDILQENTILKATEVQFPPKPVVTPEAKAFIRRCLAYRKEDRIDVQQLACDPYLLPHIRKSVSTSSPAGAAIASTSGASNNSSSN
Chain of Serine/threonine-protein kinase 35 (Homo sapiens) (Q8TDR2 whole entry): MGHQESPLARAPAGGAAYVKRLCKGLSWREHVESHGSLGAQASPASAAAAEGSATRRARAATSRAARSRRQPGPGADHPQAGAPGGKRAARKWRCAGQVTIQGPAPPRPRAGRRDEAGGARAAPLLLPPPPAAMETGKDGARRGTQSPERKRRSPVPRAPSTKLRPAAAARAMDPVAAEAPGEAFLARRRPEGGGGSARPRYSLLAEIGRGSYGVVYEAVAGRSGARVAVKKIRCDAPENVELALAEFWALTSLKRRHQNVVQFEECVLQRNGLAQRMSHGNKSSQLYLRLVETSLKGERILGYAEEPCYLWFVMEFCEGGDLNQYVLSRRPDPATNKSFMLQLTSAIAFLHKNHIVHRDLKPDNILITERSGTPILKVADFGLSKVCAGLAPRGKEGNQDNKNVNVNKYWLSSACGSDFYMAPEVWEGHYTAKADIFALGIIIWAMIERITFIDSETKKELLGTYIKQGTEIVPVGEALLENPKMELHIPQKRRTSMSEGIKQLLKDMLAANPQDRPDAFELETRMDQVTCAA
Chain of Fibroblast growth factor receptor 3 (Homo sapiens) (P22607 23-806 limits assumed): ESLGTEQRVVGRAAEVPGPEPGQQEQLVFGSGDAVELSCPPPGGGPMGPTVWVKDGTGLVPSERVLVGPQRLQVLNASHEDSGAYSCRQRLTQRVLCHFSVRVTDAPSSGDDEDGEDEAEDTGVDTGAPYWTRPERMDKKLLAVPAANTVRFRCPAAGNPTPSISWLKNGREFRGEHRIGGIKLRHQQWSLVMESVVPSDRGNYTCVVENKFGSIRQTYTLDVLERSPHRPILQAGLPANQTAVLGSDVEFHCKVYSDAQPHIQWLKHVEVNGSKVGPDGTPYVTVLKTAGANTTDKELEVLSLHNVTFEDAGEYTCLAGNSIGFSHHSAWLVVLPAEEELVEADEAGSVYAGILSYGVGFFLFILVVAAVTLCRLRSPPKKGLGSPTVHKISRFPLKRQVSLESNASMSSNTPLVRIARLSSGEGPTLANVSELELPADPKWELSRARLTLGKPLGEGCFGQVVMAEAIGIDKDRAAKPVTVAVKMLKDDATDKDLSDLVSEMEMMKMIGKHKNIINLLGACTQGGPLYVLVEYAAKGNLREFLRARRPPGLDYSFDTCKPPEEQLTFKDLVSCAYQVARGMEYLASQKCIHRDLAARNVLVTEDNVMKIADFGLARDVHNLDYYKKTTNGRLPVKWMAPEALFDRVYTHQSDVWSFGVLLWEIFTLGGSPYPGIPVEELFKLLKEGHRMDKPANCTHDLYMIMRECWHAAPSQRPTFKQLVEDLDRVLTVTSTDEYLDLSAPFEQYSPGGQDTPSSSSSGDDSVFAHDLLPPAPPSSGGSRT
Chain of Rho-associated protein kinase 1 (Homo sapiens) (Q13464 2-1354 limits assumed): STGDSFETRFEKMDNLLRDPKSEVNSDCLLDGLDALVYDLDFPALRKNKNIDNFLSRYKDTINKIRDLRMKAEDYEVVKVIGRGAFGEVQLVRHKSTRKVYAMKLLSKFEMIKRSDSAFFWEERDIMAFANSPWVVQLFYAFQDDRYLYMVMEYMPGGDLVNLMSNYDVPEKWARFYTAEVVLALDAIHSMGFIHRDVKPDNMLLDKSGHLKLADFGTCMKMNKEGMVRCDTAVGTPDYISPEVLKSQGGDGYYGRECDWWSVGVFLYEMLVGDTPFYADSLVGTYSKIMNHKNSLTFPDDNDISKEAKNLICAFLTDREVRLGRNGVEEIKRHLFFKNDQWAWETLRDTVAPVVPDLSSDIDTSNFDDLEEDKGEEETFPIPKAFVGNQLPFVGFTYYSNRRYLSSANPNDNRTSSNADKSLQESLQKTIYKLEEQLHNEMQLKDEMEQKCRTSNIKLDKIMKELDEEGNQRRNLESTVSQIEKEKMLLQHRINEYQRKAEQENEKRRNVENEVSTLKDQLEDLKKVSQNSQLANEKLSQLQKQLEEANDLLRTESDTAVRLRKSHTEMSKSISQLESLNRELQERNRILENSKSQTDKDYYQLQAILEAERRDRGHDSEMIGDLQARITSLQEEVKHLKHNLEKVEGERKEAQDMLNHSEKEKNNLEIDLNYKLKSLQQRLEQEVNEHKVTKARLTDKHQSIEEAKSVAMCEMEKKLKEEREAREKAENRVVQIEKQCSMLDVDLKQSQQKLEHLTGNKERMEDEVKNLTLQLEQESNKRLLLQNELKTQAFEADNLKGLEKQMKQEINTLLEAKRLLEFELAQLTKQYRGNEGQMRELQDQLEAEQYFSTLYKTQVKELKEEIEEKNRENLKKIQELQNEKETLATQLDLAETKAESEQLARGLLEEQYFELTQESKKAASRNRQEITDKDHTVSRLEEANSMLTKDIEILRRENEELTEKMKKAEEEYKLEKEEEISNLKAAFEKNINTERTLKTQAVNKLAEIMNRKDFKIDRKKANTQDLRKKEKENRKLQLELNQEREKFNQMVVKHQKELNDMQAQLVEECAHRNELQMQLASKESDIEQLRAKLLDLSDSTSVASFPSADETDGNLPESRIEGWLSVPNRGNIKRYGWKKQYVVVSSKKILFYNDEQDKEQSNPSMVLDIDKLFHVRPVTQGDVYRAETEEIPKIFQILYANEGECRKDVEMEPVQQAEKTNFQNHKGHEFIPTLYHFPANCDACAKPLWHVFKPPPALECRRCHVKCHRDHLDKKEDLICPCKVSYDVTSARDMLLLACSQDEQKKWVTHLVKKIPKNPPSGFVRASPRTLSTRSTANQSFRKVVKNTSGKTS

Work on `CN1C(=O)c2sccc2N(C)c2nc(Nc3ccc(S(N)(=O)=O)cc3)ncc21` yielded a pIC50 [1] of 5.82, an Activity [2] of 77% and an Activity [3] of 98%. It also gave an Activity [4] of 60%, an Activity [5] of 98% and an Activity [6] of 26%. For the same molecule, the Activity [7] was 4.3%, the Activity [8] was 99% and the Activity [9] was 89%. It also gave an Activity [10] of 100%, an Activity [11] of 100% and an Activity [12] of 100%. The Activity [13] was 100%, the pKd [14] was 7.89 and the pKd [15] was 7.66. For the same molecule, the pIC50 [16] was 8.01, the pIC50 [17] was 7.74 and the pIC50 [18] was 7.75. The pIC50 [19] was 5.86, the Activity [20] was “Non-Toxic” and the Activity [21] was “Toxic”.
